Reference: ChEMBL document CHEMBL1143376, “Synthesis and biological evaluation of extraordinarily potent C-10 carba artemisinin dimers against P. falciparum malaria parasites and HL-60 cancer cells” (Bioorg Med Chem, 2009)

Key:
Plasmodium falciparum [1] = assay: Antimalarial activity against chloroquine-sensitive Plasmodium falciparum 3D7 by [3H]hypoxanthine uptake; type: functional, organism-based
HL-60 = assay: Anticancer activity against human HL60 cells by MTT assay; type: functional, cell-based
Method in brief: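 HL-60 cells grown in RPMI-1640 with 10% v/v FBS and 1% v/v L-glutamine, 37 °C, 5% CO2, kept below 1 × 10⁶ cells/mL, passages 5–15. Seeded at 2.5 × 10⁴/well in triplicate and exposed for 72 h to […]. DMSO final below 0.5% v/v. Read by MTT (4 h) then SDS/DMF lysis (4 h), A570/590, as % of vehicle. IC50 taken from inhibition curves; experiments repeated at least three times.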

PBMC = assay: Toxicity in PBMC at 250 uM; type: cell-based
[2] = Therapeutic index, ratio of IC50 for human HL60 cells to IC50 for Plasmodium falciparum; type: cell-based, HL-60; conditions: read-out: TI
Plasmodium falciparum [3] = assay: Antimalarial activity against chloroquine-resistant Plasmodium falciparum K1 by [3H]hypoxanthine uptake; type: functional, organism-based

| SMILES | IC50 (Plasmodium falciparum [1]) | IC50 (HL-60) | Activity (PBMC) | selectivity ratio [2] | IC50 (Plasmodium falciparum [3]) |
| --- | --- | --- | --- | --- | --- |
| C[C@H]1[C@@H](CCNC(=O)NCC[C@H]2O[C@@H]3O[C@@]4(C)CC[C@H]5[C@H](C)CC[C@@H]([C@H]2C)[C@@]35OO4)O[C@@H]2O[C@@]3(C)CC[C@H]4[C@H](C)CC[C@@H]1[C@@]24OO3 | > 60 nM | > 100000 nM |  |  |  |
| C[C@H]1[C@@H](CCOC(=O)OCC[C@H]2O[C@@H]3O[C@@]4(C)CC[C@H]5[C@H](C)CC[C@@H]([C@H]2C)[C@@]35OO4)O[C@@H]2O[C@@]3(C)CC[C@H]4[C@H](C)CC[C@@H]1[C@@]24OO3 | 4.6 nM | > 100000 nM |  |  |  |
| COP(=O)(OCCC[C@H]1O[C@@H]2O[C@@]3(C)CC[C@H]4[C@H](C)CC[C@@H]([C@H]1C)[C@@]24OO3)OCCC[C@H]1O[C@@H]2O[C@@]3(C)CC[C@H]4[C@H](C)CC[C@@H]([C@H]1C)[C@@]24OO3 | 4.8 nM | 50 nM |  |  |  |
| C[C@H]1[C@@H](CCN2CCC(C3CCN(CC[C@H]4O[C@@H]5O[C@@]6(C)CC[C@H]7[C@H](C)CC[C@@H]([C@H]4C)[C@@]57OO6)CC3)CC2)O[C@@H]2O[C@@]3(C)CC[C@H]4[C@H](C)CC[C@@H]1[C@@]24OO3 | 0.46 nM | 400 nM |  |  |  |
| C[C@@H]1[C@@H](COP(=O)(OC[C@H]2O[C@@H]3O[C@@]4(C)CC[C@H]5[C@H](C)CC[C@@H]([C@@H]2C)[C@@]35OO4)Oc2ccccc2)O[C@@H]2O[C@@]3(C)CC[C@H]4[C@H](C)CC[C@@H]1[C@@]24OO3 | 6 nM | 1040 nM |  |  |  |
| C[C@H]1[C@@H](CCCOP(=O)(OCCC[C@H]2O[C@@H]3O[C@@]4(C)CC[C@H]5[C@H](C)CC[C@@H]([C@H]2C)[C@@]35OO4)Oc2ccccc2)O[C@@H]2O[C@@]3(C)CC[C@H]4[C@H](C)CC[C@@H]1[C@@]24OO3 | 0.21 nM | 250 nM |  |  |  |
| C[C@H]1[C@@H](CCNC(=O)C[C@H]2O[C@@H]3O[C@@]4(C)CC[C@H]5[C@H](C)CC[C@@H]([C@H]2C)[C@@]35OO4)O[C@@H]2O[C@@]3(C)CC[C@H]4[C@H](C)CC[C@@H]1[C@@]24OO3 | 0.03 nM | 100 nM |  |  |  |
| COP(=O)(OC[C@H]1O[C@@H]2O[C@@]3(C)CC[C@H]4[C@H](C)CC[C@@H]([C@@H]1C)[C@@]24OO3)OC[C@H]1O[C@@H]2O[C@@]3(C)CC[C@H]4[C@H](C)CC[C@@H]([C@@H]1C)[C@@]24OO3 | 4.8 nM | 770 nM |  |  |  |
| COP(=O)(OCC[C@H]1O[C@@H]2OC3(C)CC[C@H]4[C@H](C)CC[C@@H]([C@H]1C)[C@@]24OO3)OCC[C@H]1O[C@@H]2OC3(C)CC[C@H]4[C@H](C)CC[C@@H]([C@H]1C)[C@@]24OO3 (single isomer, unassigned) |  | 70 nM | Non-toxic | > 500 | 0.2 nM |
| C[C@H]1[C@@H](CCOP(=O)(OCC[C@H]2O[C@@H]3OC4(C)CC[C@H]5[C@H](C)CC[C@@H]([C@H]2C)[C@@]35OO4)Oc2ccccc2)O[C@@H]2OC3(C)CC[C@H]4[C@H](C)CC[C@@H]1[C@@]24OO3 (single isomer, unassigned) |  | 270 nM | Non-toxic | > 500 | 0.5 nM |
| CO[C@H]1O[C@@H]2O[C@@]3(C)CC[C@H]4[C@H](C)CC[C@@H]([C@H]1C)[C@@]24OO3 [ARTEMETHER] | 2.11 nM |  |  |  | 3.53 nM |
| C[C@@H]1CC[C@H]2[C@@H](C)C(=O)O[C@@H]3O[C@@]4(C)CC[C@@H]1[C@]32OO4 [ARTEMISININ] | 12.3 nM |  |  |  |  |
| C[C@H]1[C@@H](O)O[C@@H]2O[C@@]3(C)CC[C@H]4[C@H](C)CC[C@@H]1[C@@]24OO3 [ARTENIMOL] |  | 2410 nM |  |  |  |
| COc1cccc2c1C(=O)c1c(O)c3c(c(O)c1C2=O)C[C@@](O)(C(=O)CO)C[C@@H]3O[C@H]1C[C@H](N)[C@H](O)[C@H](C)O1 [DOXORUBICIN] |  | 18 nM |  |  |  |
